Reference: article PMC3902791 (Molecular imaging and biology : MIB : the official …, 2012)
Where two headings read alike, the source gives them in different places.

Set-up: species or system human
Procedure, shortened: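 Organ time–activity curves came from whole-body scan VOI data. These were fitted mono-exponentially in five animals; in the sixth, with two scans, a linear fit to the log values was used. Time-integrated activity coefficients were scaled by the ratio of body-mass-normalised human to CT-derived macaque organ masses. Intestinal values were split in thirds across small intestine, ULI and LLI. Organ doses (mSv/MBq) were computed per animal with the OLINDA/EXM 1.1 adult male model.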

O=C(O)C[18F] [^18F-FACE, ^18F-fluoroacetate]
Organ dose to adult human model, Lungs (from animal 2, male): 0.010 mSv/MBq | Organ dose to adult human model, Muscle (from animal 2, male): 0.010 mSv/MBq | Organ dose to adult human model, Osteogenic cells (from animal 2, male): 0.014 mSv/MBq | Organ dose to adult human model, Pancreas (from animal 2, male): 0.014 mSv/MBq | Organ dose to adult human model, Red marrow (from animal 2, male): 0.011 mSv/MBq | Organ dose to adult human model, Skin (from animal 2, male): 0.007 mSv/MBq | Organ dose to adult human model, Small intestine (from animal 2, male): 0.045 mSv/MBq | Organ dose to adult human model, Spleen (from animal 2, male): 0.011 mSv/MBq | Organ dose to adult human model, Stomach wall (from animal 2, male): 0.013 mSv/MBq | Organ dose to adult human model, Testes (from animal 2, male): 0.009 mSv/MBq | Organ dose to adult human model, Thymus (from animal 2, male): 0.010 mSv/MBq | Organ dose to adult human model, Thyroid (from animal 2, male): 0.009 mSv/MBq | Organ dose to adult human model, ULI wall (upper large intestine) (from animal 2, male): 0.071 mSv/MBq | Organ dose to adult human model, Urinary bladder wall (from animal 2, male): 0.015 mSv/MBq | Dose to adult human model, Total body (from animal 3, male): 0.012 mSv/MBq | ED effective dose, adult human model (from animal 3, male): 0.028 mSv/MBq | EDE effective dose equivalent, adult human model (from animal 3, male): 0.030 mSv/MBq | Organ dose to adult human model, Adrenals (from animal 3, male): 0.013 mSv/MBq | Organ dose to adult human model, Brain (from animal 3, male): 0.009 mSv/MBq | Organ dose to adult human model, Breasts (from animal 3, male): 0.008 mSv/MBq | Organ dose to adult human model, Gallbladder wall (from animal 3, male): 0.017 mSv/MBq | Organ dose to adult human model, Heart wall (from animal 3, male): 0.020 mSv/MBq | Organ dose to adult human model, Kidneys (from animal 3, male): 0.034 mSv/MBq | Organ dose to adult human model, LLI wall (lower large intestine) (from animal 3, male): 0.120 mSv/MBq | Organ dose to adult human model, Liver (from animal 3, male): 0.014 mSv/MBq | Organ dose to adult human model, Lungs (from animal 3, male): 0.010 mSv/MBq | Organ dose to adult human model, Muscle (from animal 3, male): 0.011 mSv/MBq | Organ dose to adult human model, Osteogenic cells (from animal 3, male): 0.016 mSv/MBq | Organ dose to adult human model, Pancreas (from animal 3, male): 0.014 mSv/MBq | Organ dose to adult human model, Red marrow (from animal 3, male): 0.012 mSv/MBq | Organ dose to adult human model, Skin (from animal 3, male): 0.008 mSv/MBq | Organ dose to adult human model, Small intestine (from animal 3, male): 0.055 mSv/MBq | Organ dose to adult human model, Spleen (from animal 3, male): 0.012 mSv/MBq | Organ dose to adult human model, Stomach wall (from animal 3, male): 0.014 mSv/MBq | Organ dose to adult human model, Testes (from animal 3, male): 0.010 mSv/MBq | Organ dose to adult human model, Thymus (from animal 3, male): 0.010 mSv/MBq | Organ dose to adult human model, Thyroid (from animal 3, male): 0.010 mSv/MBq | Organ dose to adult human model, ULI wall (upper large intestine) (from animal 3, male): 0.088 mSv/MBq | Organ dose to adult human model, Urinary bladder wall (from animal 3, male): 0.017 mSv/MBq | Dose to adult human model, Total body (from animal 4, female): 0.008 mSv/MBq | ED effective dose, adult human model (from animal 4, female): 0.016 mSv/MBq | EDE effective dose equivalent, adult human model (from animal 4, female): 0.019 mSv/MBq | Organ dose to adult human model, Adrenals (from animal 4, female): 0.010 mSv/MBq | Organ dose to adult human model, Brain (from animal 4, female): 0.005 mSv/MBq | Organ dose to adult human model, Breasts (from animal 4, female): 0.005 mSv/MBq | Organ dose to adult human model, Gallbladder wall (from animal 4, female): 0.040 mSv/MBq | Organ dose to adult human model, Heart wall (from animal 4, female): 0.027 mSv/MBq | Organ dose to adult human model, Kidneys (from animal 4, female): 0.026 mSv/MBq | Organ dose to adult human model, LLI wall (lower large intestine) (from animal 4, female): 0.060 mSv/MBq | Organ dose to adult human model, Liver (from animal 4, female): 0.032 mSv/MBq | Organ dose to adult human model, Lungs (from animal 4, female): 0.007 mSv/MBq | Organ dose to adult human model, Muscle (from animal 4, female): 0.007 mSv/MBq | Organ dose to adult human model, Osteogenic cells (from animal 4, female): 0.010 mSv/MBq | Organ dose to adult human model, Ovaries (from animal 4, female): 0.013 mSv/MBq | Organ dose to adult human model, Pancreas (from animal 4, female): 0.010 mSv/MBq | Organ dose to adult human model, Red marrow (from animal 4, female): 0.007 mSv/MBq | Organ dose to adult human model, Skin (from animal 4, female): 0.005 mSv/MBq | Organ dose to adult human model, Small intestine (from animal 4, female): 0.029 mSv/MBq | Organ dose to adult human model, Spleen (from animal 4, female): 0.008 mSv/MBq | Organ dose to adult human model, Stomach wall (from animal 4, female): 0.009 mSv/MBq | Organ dose to adult human model, Thymus (from animal 4, female): 0.007 mSv/MBq | Organ dose to adult human model, Thyroid (from animal 4, female): 0.006 mSv/MBq | Organ dose to adult human model, ULI wall (upper large intestine) (from animal 4, female): 0.045 mSv/MBq | Organ dose to adult human model, Urinary bladder wall (from animal 4, female): 0.014 mSv/MBq | Organ dose to adult human model, Uterus (from animal 4, female): 0.011 mSv/MBq | Dose to adult human model, Total body (from animal 5, female): 0.010 mSv/MBq | ED effective dose, adult human model (from animal 5, female): 0.018 mSv/MBq | EDE effective dose equivalent, adult human model (from animal 5, female): 0.021 mSv/MBq | Organ dose to adult human model, Adrenals (from animal 5, female): 0.012 mSv/MBq | Organ dose to adult human model, Brain (from animal 5, female): 0.008 mSv/MBq | Organ dose to adult human model, Breasts (from animal 5, female): 0.008 mSv/MBq | Organ dose to adult human model, Gallbladder wall (from animal 5, female): 0.036 mSv/MBq | Organ dose to adult human model, Heart wall (from animal 5, female): 0.015 mSv/MBq | Organ dose to adult human model, Kidneys (from animal 5, female): 0.042 mSv/MBq | Organ dose to adult human model, LLI wall (lower large intestine) (from animal 5, female): 0.062 mSv/MBq | Organ dose to adult human model, Liver (from animal 5, female): 0.015 mSv/MBq | Organ dose to adult human model, Lungs (from animal 5, female): 0.009 mSv/MBq | Organ dose to adult human model, Muscle (from animal 5, female): 0.010 mSv/MBq | Organ dose to adult human model, Osteogenic cells (from animal 5, female): 0.014 mSv/MBq | Organ dose to adult human model, Ovaries (from animal 5, female): 0.017 mSv/MBq | Organ dose to adult human model, Pancreas (from animal 5, female): 0.013 mSv/MBq | Organ dose to adult human model, Red marrow (from animal 5, female): 0.010 mSv/MBq | Organ dose to adult human model, Skin (from animal 5, female): 0.007 mSv/MBq | Organ dose to adult human model, Small intestine (from animal 5, female): 0.031 mSv/MBq | Organ dose to adult human model, Spleen (from animal 5, female): 0.011 mSv/MBq | Organ dose to adult human model, Stomach wall (from animal 5, female): 0.012 mSv/MBq | Organ dose to adult human model, Thymus (from animal 5, female): 0.009 mSv/MBq | Organ dose to adult human model, Thyroid (from animal 5, female): 0.009 mSv/MBq | Organ dose to adult human model, ULI wall (upper large intestine) (from animal 5, female): 0.047 mSv/MBq | Organ dose to adult human model, Urinary bladder wall (from animal 5, female): 0.017 mSv/MBq | Organ dose to adult human model, Uterus (from animal 5, female): 0.014 mSv/MBq | Dose to adult human model, Total body (from animal 6, female): 0.012 mSv/MBq | ED effective dose, adult human model (from animal 6, female): 0.018 mSv/MBq | EDE effective dose equivalent, adult human model (from animal 6, female): 0.019 mSv/MBq | Organ dose to adult human model, Adrenals (from animal 6, female): 0.013 mSv/MBq | Organ dose to adult human model, Brain (from animal 6, female): 0.010 mSv/MBq | Organ dose to adult human model, Breasts (from animal 6, female): 0.009 mSv/MBq | Organ dose to adult human model, Gallbladder wall (from animal 6, female): 0.016 mSv/MBq | Organ dose to adult human model, Heart wall (from animal 6, female): 0.017 mSv/MBq | Organ dose to adult human model, Kidneys (from animal 6, female): 0.026 mSv/MBq | Organ dose to adult human model, LLI wall (lower large intestine) (from animal 6, female): 0.052 mSv/MBq | Organ dose to adult human model, Liver (from animal 6, female): 0.017 mSv/MBq | Organ dose to adult human model, Lungs (from animal 6, female): 0.011 mSv/MBq | Organ dose to adult human model, Muscle (from animal 6, female): 0.011 mSv/MBq | Organ dose to adult human model, Osteogenic cells (from animal 6, female): 0.017 mSv/MBq | Organ dose to adult human model, Ovaries (from animal 6, female): 0.018 mSv/MBq | Organ dose to adult human model, Pancreas (from animal 6, female): 0.014 mSv/MBq | Organ dose to adult human model, Red marrow (from animal 6, female): 0.011 mSv/MBq | Organ dose to adult human model, Skin (from animal 6, female): 0.009 mSv/MBq | Organ dose to adult human model, Small intestine (from animal 6, female): 0.029 mSv/MBq | Organ dose to adult human model, Spleen (from animal 6, female): 0.013 mSv/MBq | Organ dose to adult human model, Stomach wall (from animal 6, female): 0.013 mSv/MBq | Organ dose to adult human model, Thymus (from animal 6, female): 0.011 mSv/MBq | Organ dose to adult human model, Thyroid (from animal 6, female): 0.011 mSv/MBq | Organ dose to adult human model, ULI wall (upper large intestine) (from animal 6, female): 0.040 mSv/MBq | Organ dose to adult human model, Urinary bladder wall (from animal 6, female): 0.021 mSv/MBq | Organ dose to adult human model, Uterus (from animal 6, female): 0.016 mSv/MBq
